PTEN del growth: PTEN-deleted cell growth suppression | HCT116 PTEN-null viability, CellTiter-Glo, 60 h; active compounds read low | viability, % at 10 µM | 140,000 compounds, 1.2% hits | AID 827;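 active = viability at or below a set limit, 4 SD under the median of all tested compounds, cut at about 3.7% in these data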;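 note: PTEN knockout HCT116 line with beta catenin targeted HCT116 as companion control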
Autophagy mod: autophagy modulation, high-content screen; MEF GFP-LC3 puncta imaging; test concentration mostly 10 µM; calls only at 10 µM (by protocol); 190,000 compounds, 0.98% hits; AID 463193;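 active = percentage of spot-positive cells more than 3 SD above its plate mean, without a fluorescence outlier flag or 80% toxicity; inconclusive = no clear call, values can overlap the other calls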
SDO1 yeast rescue: sdo1-depleted yeast growth rescue | z-score at 10 µM | S. cerevisiae sdo1-depleted JHY4D growth rescue, OD600 30 h; active compounds read high; pdr5 snq2 efflux-pump mutant strain | 140,000 compounds, 0.21% hits;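 active = z-score above 3 at both the 24 hr and the 30 hr optical density reads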
HCT116 bCat-KO: beta-catenin-lacking colon tumor cell growth suppression | HCT116 beta-catenin knockout viability, CellTiter-Glo, 60 h; active compounds read low | viability, % at 10 µM | 140,000 compounds, 1.5% hits;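 active = viability at or under a set limit, the compound median less 4 SD, cut at about 6% in these data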
Dynein transport: dynein cargo transport inhibition. z-score, hits read low. 220,000 compounds, 0.47% hits. 3617.4 mouse cells, GR-EGFP nuclear translocation imaging; test concentration mostly 20 µM; stimulated with dexamethasone, 1 µM; active compounds read low. AID 1381;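 active = plate z-score of nuclear minus cytoplasmic receptor signal below a set negative limit, without overly bright fluorescence or cell loss, cut at about -3.5 in these data, passing the limit was not always enough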;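 note: z-score of nuclear minus cytoplasmic ring GR-EGFP intensity difference per well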
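medium = tetracycline-free induction medium containing charcoal-stripped FBS | also added = 1.0 µM final dexamethasone stimulus | schedule = 48 h induction, 1 h compound, 30 min dex at 37 °C | technique = fixed, Hoechst-stained cells imaged at 10x for EGFP | measure = GR-EGFP nuclear translocation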
Dynein confirm: dynein cargo transport inhibition, confirmation; shares compounds with Dynein transport; 3617.4 GR-EGFP nuclear translocation imaging, dexamethasone-induced; calls only at 20 µM; 1,000 compounds, 69% hits;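 active = inhibition of receptor movement into the nucleus at or above a set limit in both runs, with normal cell brightness and cell count; inconclusive = limit reached in only one run, brightness and count normal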;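 note: dexamethasone at 1 µM final in well for 30 min; nuclear minus cytoplasmic GR-EGFP mean intensity difference in channel 2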
Of the large screens only hits and unclear results are named; the others gave an inactive call (follow-up assays come after a bar, where shown). An excerpt weighted towards active compounds, which were near 2.2% of everything screened.

CCCN(CCC)S(=O)(=O)c1ccc(Cl)c([N+](=O)[O-])c1	Dynein transport -3.5 (no result: PTEN del growth, SDO1 yeast rescue, HCT116 bCat-KO) | Dynein confirm inconclusive
Cc1ccc2nc(/C(C#N)=N/O)[nH]c2c1	none
Cc1cc(Sc2nc(N)ncc2[N+](=O)[O-])ncn1	Dynein transport -5 (no result: PTEN del growth, SDO1 yeast rescue, HCT116 bCat-KO) | Dynein confirm active
Cc1ccccc1-c1nsc(SCC(=O)c2ccc(Cl)cc2)n1	none
O=C(c1oc2ccccc2c1CSCc1ccccc1)N1CCN(c2ncccn2)CC1	none
CCn1c(=O)cc(C(=O)OC)sc1=Nc1ccc(F)c(F)c1	PTEN del growth 2.0, HCT116 bCat-KO 2.2, Dynein transport -3.9 | Dynein confirm active
CC1=CC(=O)C=C(C)C1=NOS(=O)(=O)c1ccccc1	PTEN del growth 2.7, HCT116 bCat-KO 1.6, Dynein transport -5 | Dynein confirm active
C#CC(=O)N(c1cc(OC)ccc1OC)C(C(=O)NC1CCCC1)c1cccs1 (centres undefined)	PTEN del growth 1.0, HCT116 bCat-KO 0.7, Dynein transport -5.1 | Dynein confirm active
CCOc1ccc(N2C(=O)C3C(c4ccccc4F)NN(C(=O)c4ccc(C)cc4)C3C2=O)cc1 (centres undefined)	none
CCCC(=O)OCCNc1cc(SCc2ccco2)c2nonc2c1[N+](=O)[O-]	HCT116 bCat-KO 2.7, Dynein transport -3.9 | Dynein confirm active
COc1ccc(S(=O)(=O)Nc2ccc(O)c3ccccc23)cc1	PTEN del growth 2.3, HCT116 bCat-KO 1.5, Dynein transport -3.7 | Dynein confirm inactive
CCCCCCOC(=O)C[N+](C)(C)CCOC1CC2CCC1(C)C2(C)C (centres undefined)	none
COc1cc(/C=N/NC(=O)CN2CCCCC2)ccc1OCc1ccccc1	none
COC(=O)C1=C(C)OC(N)=C(C#N)C1c1ccccc1 (centres undefined)	none
CCC1(C)CC(C(CC(=O)O)c2ccc(C)cc2)CCO1 (centres undefined)	none
N#CC(C#N)=NNc1ccc(S(=O)(=O)N2CCCCC2)cc1	none
CCN(CC)c1ccc2cc(-c3nc4ccccc4[nH]3)c(=O)oc2c1	Autophagy mod active, Dynein transport -5.2 | Dynein confirm active
CC(=O)NC(Cc1ccccc1)C(=O)N1CCN(C(=O)c2ccco2)CC1 (centres undefined)	none
COc1ccc(-n2nc(C(=O)c3cccs3)cc(-c3nc4ccccc4[nH]3)c2=N)cc1	Autophagy mod active | Dynein confirm inactive
COc1ccnc(Oc2ccc(F)cc2)c1C(=O)N/C=N/OCc1cccc(F)c1	none (no result: PTEN del growth, SDO1 yeast rescue, HCT116 bCat-KO)
Cc1ccc(S(=O)(=O)ON=C2CCN(S(=O)(=O)c3ccccc3)CC2)cc1	none
O=[N+]([O-])c1c(NCCCO)cc(Sc2nc3ccccc3s2)c2nonc12	PTEN del growth 3.6, HCT116 bCat-KO 2.3, Dynein transport -4.1 | Dynein confirm active
CNC(=O)c1nnsc1S(=O)(=O)c1ccc(Cl)cc1	Dynein transport -4 (no result: PTEN del growth, SDO1 yeast rescue, HCT116 bCat-KO) | Dynein confirm active
CCOC(=O)COc1ccc(/C=C/[N+](=O)[O-])c(OCC(=O)OCC)c1	PTEN del growth 1.9, HCT116 bCat-KO 4.0, Dynein transport -4.8 | Dynein confirm active
Cc1ccc(CS(=O)(=O)Cc2ccc(C(=O)NCc3ccccn3)o2)cc1	none
CSc1ccc(/C=N/NC(=O)COc2ccc(Br)cc2Cl)cc1	none
CCCCN(C(=O)CSc1cc(C)c2ccc(OC)cc2n1)c1c(N)n(Cc2ccccc2)c(=O)[nH]c1=O	none
CCOC(=O)c1cnc2c(F)ccc(F)c2c1Sc1ccccc1	Dynein transport -4 (no result: PTEN del growth, Autophagy mod, SDO1 yeast rescue, HCT116 bCat-KO) | Dynein confirm active
C(=N\Nc1nc(-c2ccccc2)cs1)/c1cccs1	none
CCOC(=O)c1ccc(N=c2sc(C(=O)OC)cc(=O)n2Cc2ccco2)cc1	PTEN del growth 2.2, HCT116 bCat-KO 2.2, Dynein transport -6.3 | Dynein confirm active
Cc1cc(Sc2ncnc(N)c2[N+](=O)[O-])ncn1	Dynein transport -5.7 (no result: PTEN del growth, SDO1 yeast rescue, HCT116 bCat-KO) | Dynein confirm active
O=c1oc2cc(Oc3ccc(C(F)(F)F)cc3[N+](=O)[O-])ccc2c2c1CCC2	none
COc1c(O)cc2oc(-c3ccc(O)cc3)cc(=O)c2c1O	none (no result: PTEN del growth, Autophagy mod, SDO1 yeast rescue, HCT116 bCat-KO)
Cc1cc(C)c(C)c(S(=O)(=O)N2CCN(CC(=O)Nc3sccc3C#N)CC2)c1C	none
c1ccc2c(c1)N1CCCN=C1N2CCN1CCCCC1	none (no result: PTEN del growth, SDO1 yeast rescue, HCT116 bCat-KO)
CCOc1ccc(N2C(=O)CC(Sc3n[nH]c(-c4ccccc4)n3)C2=O)cc1 (centres undefined)	Dynein transport -5.2 (no result: PTEN del growth, SDO1 yeast rescue, HCT116 bCat-KO) | Dynein confirm inactive
O=C(Nc1ccc(Cl)cc1)N1CCCN(Cc2ccccc2F)C1	none

Compound activity (PubChem)
